One series has as its system cells. The conditions noted are these: NBD alone; cited from earlier work.
Series [1] concerns U-87 MG cells. Put plainly: MTT assay for cell viability, U-87 MG. In kind it is cell-based, human. The conditions noted are these: for cell death induced: positive control, data not shown. The procedure, abridged:
(§1)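 Seeded in 96-well plates: SH-SY5Y at 8,000/well, U-87 MG at 5,000/well. Exposed 20 h to test compound 0.5–15 μM or equal-volume PBS vehicle; H2O2 400 or 800 μM as positive control. MTT 0.5 mg/mL for 3 h at 37°C. Formazan dissolved in isopropanol with 0.1 M HCl; optical density at 590 nm. Mean ± SE of five separate incubations.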
A general note: Formazan colour is commonly taken as a measure of viable cells.

The test system of series [2] is SH-SY5Y cells. The series can be described thus: MTT assay for cell viability, SH-SY5Y. In kind it is cell-based, human. The conditions noted are these: for cell death induced: positive control, data not shown. The method in brief: as §1
The subject of a further series is blood–brain barrier. Put plainly: Immunofluorescence analysis of brain sections. In kind it is in vivo. The conditions noted are these: rat, intravenous 40 μg/100 g, 3.5 hours. The procedure, abridged: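 Same rats dosed iv at 40 μg/100 g, sampled at 3.5 h. Brains Bouin-fixed and paraffin-embedded; sections dewaxed, citrate (pH 6.0) microwave unmasking at 96°C. Stained with anti-BBB SMI-71, anti-GFAP or anti-tubulin III and 594-nm secondaries; imaged at 488/515 and 594/618 nm. Deconvolved, nMDP colocalisation. Outside/inside-vessel fluorescence per ROI area over ten sections, n=3 per group; two-tailed unpaired t-test.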

The test system of series [3] is brain homogenates. Put plainly: Mitochondrial respiration rate in brain homogenate after in vivo administration. The conditions noted are these: rat brain homogenate; intravenous 40 μg/100 g, 3.5 hours; three rats. The method in brief:
(§2)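 Same iv dosing (40 μg/100 g, PBS vehicle, three rats, sampled at 3.5 h). Homogenate (300 μg protein) in 1 mL buffer: 80 mM KCl, 50 mM HEPES, 1 mM EGTA, 5 mM KH2PO4, 2 mM MgCl2, 1% BSA, pH 7.4. Added 4 μM rotenone and 5 mM succinate; basal without ADP, stimulated with 200 μM ADP; respiratory control ratio derived. Clark electrode at 37°C; 1 mM KCN added. Triplicate runs.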

Series [4] relates to liver homogenates. Put plainly: Cytochrome oxidase activity. The conditions noted are these: rat liver homogenate; intravenous 40 μg/100 g, 3.5 hours; three rats. In kind it is in vivo. The procedure, abridged:
(§3)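 Male Wistar rats (250–300 g), three per group, given a single iv dose of NBD-peptide 40 μg/100 g or PBS vehicle. Zoletil anaesthesia, decapitation at 3.5 h. Tissue homogenised 1:5 w/v in mannitol/sucrose/Tris/EDTA/EGTA/1% BSA medium, pH 7.4. Diluted 1:2 with Lubrol, 30 min on ice. Cytochrome oxidase assayed polarographically (Clark electrode, 37°C), with 1 mM KCN control. Mean ± SE of three rats; triplicate runs.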

Series [5] has as its system liver homogenates. The series can be described thus: Mitochondrial respiration rate in liver homogenate after in vivo administration. The conditions noted are these: rat liver homogenate; intravenous 40 μg/100 g, 3.5 hours; three rats. The method in brief: as §2
Series [6] has as its system U-87 MG cells. The series can be described thus: Maximal oxidative capacity. In kind it is cell-based, human. The conditions noted are these: regardless of the concentration used, 20 hours, five separate incubations (Figure 1D).
Series [7] has as its system U-87 MG cells. The series can be described thus: Cellular uptake by fluorescence microscopy, U-87 MG. In kind it is cell-based, human. The conditions noted are these: 1 or 5 μM (Figure 2: 5 μM), 2 hours, NBD fluorescence, fixed cells. The procedure, abridged:
(§4)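 NBD-labelled peptide (N-terminal) in PBS. Cells grown in DMEM with 10% FBS, 2 mM L-glutamine, penicillin and streptomycin at 37°C in 5% CO2. Seeded at 60,000/well on four-well chamber slides, then exposed to 1 or 5 μM for 2 h. Fixed in ice-cold methanol for 10 min and mounted in glycerol/PBS 1:1. Imaged on NBD (λem 515 nm) and DAPI (λex 350/λem 461 nm) channels.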

Series [8] relates to U-87 MG cells. Put plainly: Spectrofluorimetric analysis of internalized peptide, U-87 MG. In kind it is cell-based, human. The conditions noted are these: concentration not given.
Series [9] concerns SH-SY5Y cells. Put plainly: Maximal oxidative capacity. In kind it is cell-based, human. The conditions noted are these: 0–15 μM, 20 hours, Clark-type oxygen electrode 37°C, five separate incubations (Figure 1C).
Series [10] has as its system brain homogenates. Put plainly: Cytochrome oxidase activity. In kind it is in vivo. The conditions noted are these: rat brain homogenate; intravenous 40 μg/100 g, 3.5 hours; three rats. The method in brief:
as §3

Series [11] concerns SH-SY5Y cells. Put plainly: Cellular uptake by fluorescence microscopy, SH-SY5Y. In kind it is cell-based, human. The conditions noted are these: 1 or 5 μM (Figure 2: 5 μM), 2 hours, NBD fluorescence, fixed cells. The method in brief:
as §4

Another series relates to liver. The series can be described thus: Fluorescence histological analysis ex vivo, liver. In kind it is in vivo. The conditions noted are these: rat, single intravenous administration of gH625-NBD 40 μg/100 g body weight, 3.5 hours. The method in brief:
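Male Wistar rats (250–300 g; n=3 per group) got one iv dose of NBD-labelled test peptide, 40 μg/100 g, or PBS vehicle. After 3.5 h: ip Zoletil anaesthesia, then decapitation. Liver dissected. Half was fixed in Bouin's fluid 24 h and paraffin-embedded. 7 μm sections treated with 0.1% Sudan Black B in 70% ethanol 20 min against autofluorescence, then hemallum-stained and imaged for green fluorescence.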

The subject of a further series is brain. The series can be described thus: Fluorescence histological analysis ex vivo, brain. In kind it is in vivo. The conditions noted are these: rat, single intravenous administration of gH625-NBD 40 μg/100 g body weight, 3.5 hours. The method in brief: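 Male Wistar rats (250–300 g; n=3 per group) got one iv dose of NBD-labelled test peptide, 40 μg/100 g, or PBS vehicle. After 3.5 h: ip Zoletil anaesthesia, then decapitation. Sagittal 10 μm sections: Bouin's fixation 24 h, paraffin, 0.1% Sudan Black B in 70% ethanol 20 min, hemallum. Co-stained for SMI-71 endothelial marker, GFAP or tubulin III (citrate pH 6.0 unmasking), colocalization by nMDP. Outside/inside-vessel fluorescence ratio from ≥10 slices.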

On to “7-nitrobenz-2-oxa-1,3-diazole-4-yl [NBD]”, for which the “penetration into the cells” value in the series on cells was “almost unable to penetrate”.

As for `OO` [H2O2], the cell death induced in the series with U-87 MG cells [1] (400 μM) is 22%; in the series with U-87 MG cells [1] (800 μM), 52%; with SH-SY5Y cells [2] (400 μM), 30%; with SH-SY5Y cells [2] (800 μM) it was 45%.

Turning to H-HGLASTLTRWAHYNALIRAFGGG-NH2 [gH625], the “colocalization with astrocytes surrounding the BBB (anti-GFAP, nMDP)” value in the series on blood–brain barrier is recorded as “little or no colocalization”. Further, the “colocalization with the endothelial BBB (anti-BBB SMI-71, nMDP)” value in the series with blood–brain barrier is listed as “More colocalization”. Besides, the “effect on respiratory control ratio” value in the series with brain homogenates [3] is “no changes”. Moreover, the “effect on maximal oxidative capacity (cytochrome oxidase activity)” value with liver homogenates [4] is listed as “not affected”; in the series on U-87 MG cells [6], “ineffective”; in the series with SH-SY5Y cells [9], “did not significantly affect”; in the series on brain homogenates [10], “not affected”. Also, the “effect on mitochondrial respiration rate” value in the series with liver homogenates [5] is recorded as “does not influence”. The “cellular uptake by fluorescence microscopy” value in the series with U-87 MG cells [7] and in the series on SH-SY5Y cells [11] was “significant uptake” each time. In the series on U-87 MG cells [8], the “administered peptide taken up” value is given as “more than 90%”. In addition, the “effect on cell viability (MTT)” value was “no significant effect” in the series on U-87 MG cells [1] (0.5–15 μM, 20 hours, mean ± standard error of five separate incubations (Figure 1B)) and “no significant effect” in the series on SH-SY5Y cells [2] (0.5–15 μM, 20 hours, mean ± standard error of five separate incubations (Figure 1A)). Further, the “distribution in liver (fluorescence histology)” value in the series on liver is listed as “partly taken up by Kupffer cells”. In the series on brain, the “distribution in brain (fluorescence histology)” value is “reaches the BBB and accumulates in the extensions of nerve cells”.

The values are drawn from paper PMC4364164 (International Journal of Nanomedicine, 2015).
